Source: ChEMBL document CHEMBL1764958, “Synthesis and biological evaluation of 3,7-diazabicyclo[4.3.0]nonan-8-ones as potential nootropic and analgesic drugs” (2011)
Active and inactive are the calls of the source. The rule behind the calls is not given here.

Assays:
Mus musculus [1] = assay: Antiamnesic activity in ip dosed mouse assessed as reversal of scopolamine-induced amnesia after 20 mins by passive-avoidance test; format: functional; settings: for minimal effective dose: Mus musculus, ip, 20 min, read-out: MED
Rattus norvegicus [2] = assay: Antihyperalgesic activity in rat assessed as reversal of oxaliplatin-induced mechanical hyperalgesia at 10 mg.kg, ip by paw pressure test; format: functional, organism-based
Summary of the method: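 Rats received oxaliplatin 2.4 mg/kg ip on 5 consecutive days each week, for 15 injections totalling 36 mg/kg. Mechanical hyperalgesia was then measured by the paw-pressure test after a single ip dose of 10 mg/kg. Pregabalin 30 mg/kg po served as reference.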

Rattus norvegicus [3] = assay: Antihyperalgesic activity in rat assessed as reversal of oxaliplatin-induced mechanical hyperalgesia at 50 to 100 mg.kg, iv by paw pressure test; format: functional
Mus musculus [4] = species on record: Mus musculus; assay: Antihyperalgesic activity against thermal hyperalgesia in saline treated mouse diabetic neuropathy model assessed as licking latency time after 30 mins by hot plate test (reference value: 18 +/- 1.5 sec)
Mus musculus [5] = species on record: Mus musculus; assay: Antihyperalgesic activity against thermal hyperalgesia in saline treated mouse diabetic neuropathy model assessed as licking latency time after 15 mins by hot plate test (reference value: 18.1 +/- 1.1 sec)
Mus musculus [6] = species on record: Mus musculus; assay: Antihyperalgesic activity against thermal hyperalgesia in saline treated mouse diabetic neuropathy model assessed as licking latency time after 45 mins by hot plate test (reference value: 17.8 +/- 1.5 sec)
Mus musculus [7] = species on record: Mus musculus; assay: Antihyperalgesic activity against thermal hyperalgesia in saline treated mouse diabetic neuropathy model assessed as licking latency time after 60 mins by hot plate test (reference value: 18.4 +/- 1.6 sec)
Mus musculus [8] = species on record: Mus musculus; assay: Antihyperalgesic activity against streptozotocin-induced thermal hyperalgesia in mouse diabetic neuropathy model assessed as licking latency time after 15 mins by hot plate test (reference value: 9.4 +/- 1.3 sec)
Mus musculus [9] = species on record: Mus musculus; assay: Antihyperalgesic activity against streptozotocin-induced thermal hyperalgesia in mouse diabetic neuropathy model assessed as licking latency time after 45 mins by hot plate test (reference value: 9.3 +/- 1.2 sec)
Mus musculus [10] = species on record: Mus musculus; assay: Antihyperalgesic activity against streptozotocin-induced thermal hyperalgesia in mouse diabetic neuropathy model assessed as licking latency time after 30 mins by hot plate test (reference value: 10.1 +/- 0.8 sec)
Mus musculus [11] = species on record: Mus musculus; assay: Antihyperalgesic activity against streptozotocin-induced thermal hyperalgesia in mouse diabetic neuropathy model assessed as licking latency time after 60 mins by hot plate test (reference value: 10.4 +/- 1.2 sec)
Mus musculus [12] = assay: Antiamnesic activity in mouse assessed as reversal of scopolamine-induced amnesia at 10 mg/kg, ip after 20 mins by passive-avoidance test; format: functional, organism-based; set-up: dose 10 mg/kg
Summary of the method: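 Mice; compounds dissolved in saline, given ip 20 min before the training session of the passive-avoidance test. Scopolamine injected immediately after punishment. Doses tested up to 10 mg/kg; activity read as reversal of scopolamine-induced amnesia at retention. Each value is the mean of 8-18 mice, compared against scopolamine-treated mice.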

How did the MED (Mus musculus [1]) turn out when `O=C1C[C@@H]2CN(S(=O)(=O)c3ccc(F)cc3)CC[C@@H]2N1` (relative stereo) was run?
The MED was 0.1 mg/kg.

How did the Activity (Rattus norvegicus [2]) turn out when `O=C1CC2CN(S(=O)(=O)c3ccc(F)cc3)CCC2N1` (racemic; form 1) was run?
The Activity was “Active”.

With `O=C1C[C@@H]2CN(S(=O)(=O)c3ccc(F)cc3)CC[C@@H]2N1` (stereo in doubt; (+)-4) as the molecule, how does the Activity (Rattus norvegicus [3]) read?
Its Activity is 75%.

Which results are given for `CC(=O)NC1CCN(S(=O)(=O)c2ccc(F)cc2)CC1` [SAPUNIFIRAM]?
minimal effective dose (Mus musculus [1]): 0.01 mg/kg; Activity (Rattus norvegicus [2]): inactive; Time (Mus musculus [4]): 15.7 s; Time (Mus musculus [5]): 16.5 s; Time (Mus musculus [6]): 16.3 s; Time (Mus musculus [7]): 15.6 s; Time (Mus musculus [8]): 15.6 s; Time (Mus musculus [9]): 10.4 s; Time (Mus musculus [10]): 12.4 s; Time (Mus musculus [11]): 11.2 s

With `O=C1O[C@H]([C@@H](O)CO)C(O)=C1O` [ASCORBIC ACID] as the molecule, how does the Activity (Rattus norvegicus [3]) read?
The Activity was 50%.

For `O=C1C[C@@H]2CN(S(=O)(=O)c3ccc(F)cc3)CC[C@@H]2N1` (stereo in doubt; (-)-4), which minimal effective dose (Mus musculus [1]) is on record?
Its minimal effective dose is 0.1 mg/kg.

For `CC(C)S(=O)(=O)N1CC[C@@H]2NC(=O)C[C@@H]2C1`, which Activity (Mus musculus [12]) is on record?
Its Activity is “inactive”.

`O=C1C[C@H]2CN(S(=O)(=O)c3ccc(F)cc3)CC[C@@H]2N1` (relative stereo) was tested. Which MED (Mus musculus [1]) did it give?
Its MED is 1 mg/kg.

With `CC(=O)NC1CCN(C(=O)c2ccccc2)CC1` as the molecule, how does the minimal effective dose (Mus musculus [1]) read?
Its minimal effective dose is 10 mg/kg.

With `NC(=O)CN1CCCC1=O` [PIRACETAM] as the molecule, how does the minimal effective dose (Mus musculus [1]) read?
Its minimal effective dose is 30 mg/kg.

Which minimal effective dose (Mus musculus [1]) does the source give for `O=C1C[C@H]2CN(C(=O)c3ccccc3)CC[C@@H]2N1` (relative stereo) here?
Its minimal effective dose is 3 mg/kg.

`O=C1C[C@H]2CN(S(=O)(=O)c3ccc(F)cc3)CC[C@@H]2N1` (stereo in doubt; (-)-7) was tested. Which minimal effective dose (Mus musculus [1]) did it give?
The minimal effective dose was 1 mg/kg.

`O=C(O)CCCCC1CCSS1` (stereo not drawn) [LIPOIC ACID, ALPHA] was tested. Which Activity (Rattus norvegicus [3]) did it give?
Its Activity is 50%.

`O=C1CC2CN(S(=O)(=O)c3ccc(F)cc3)CCC2N1` (racemic; form 2) was tested. Which Activity (Rattus norvegicus [2]) did it give?
The Activity was “Active”.

`CC(C)S(=O)(=O)N1CC[C@@H]2NC(=O)C[C@H]2C1` (relative stereo) was tested. Which minimal effective dose (Mus musculus [1]) did it give?
Its minimal effective dose is 10 mg/kg.

With `O=C1C[C@@H]2CN(C(=O)c3ccccc3)CC[C@@H]2N1` (relative stereo) as the molecule, how does the minimal effective dose (Mus musculus [1]) read?
Its minimal effective dose is 3 mg/kg.

Which minimal effective dose (Mus musculus [1]) does the source give for `CC(=O)NC1CCN(S(=O)(=O)C(C)C)CC1` here?
The minimal effective dose was 1 mg/kg.
